Laboratory results from ChEMBL document CHEMBL4715770, “Inhibition of Low Molecular Weight Protein Tyrosine Phosphatase by an Induced-Fit Mechanism” (J Med Chem, 2016).

Tests used:
[1] = molecular target: T1, Tyrosine-protein phosphatase non-receptor type 9 (Homo sapiens, UniProt P43378); assay: Inhibition of His-tagged PTP-MEG2 (unknown origin) expressed in Escherichia coli BL21 cells using para-nitrophenyl phosphate as substrate incubated for 5 to 10 mins by microplate reader based spectrophotometric analysis
T1 sequence (P43378 whole entry): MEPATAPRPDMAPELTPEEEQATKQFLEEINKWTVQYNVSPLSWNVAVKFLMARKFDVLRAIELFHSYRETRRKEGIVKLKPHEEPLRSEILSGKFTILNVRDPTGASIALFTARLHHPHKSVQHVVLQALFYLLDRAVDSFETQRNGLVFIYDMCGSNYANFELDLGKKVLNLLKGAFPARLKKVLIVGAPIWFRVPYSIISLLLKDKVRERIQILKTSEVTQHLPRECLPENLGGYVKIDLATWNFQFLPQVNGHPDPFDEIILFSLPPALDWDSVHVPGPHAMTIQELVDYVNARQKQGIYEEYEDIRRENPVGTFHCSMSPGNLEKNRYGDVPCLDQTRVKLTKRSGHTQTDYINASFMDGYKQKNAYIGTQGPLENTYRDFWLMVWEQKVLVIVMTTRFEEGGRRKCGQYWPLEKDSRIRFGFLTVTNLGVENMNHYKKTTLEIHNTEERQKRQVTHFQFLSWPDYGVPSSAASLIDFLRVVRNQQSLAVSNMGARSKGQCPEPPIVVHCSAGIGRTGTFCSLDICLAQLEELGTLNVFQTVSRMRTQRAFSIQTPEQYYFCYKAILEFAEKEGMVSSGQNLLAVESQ

[2] = molecular target: T2, Low molecular weight phosphotyrosine protein phosphatase (Homo sapiens, UniProt P24666); assay: Inhibition of His-tagged LMW-PTP isoform A (unknown origin) expressed in Escherichia coli BL21 cells using para-nitrophenyl phosphate as substrate incubated for 5 to 10 mins by microplate reader based spectrophotometric analysis
T2 sequence (P24666 whole entry): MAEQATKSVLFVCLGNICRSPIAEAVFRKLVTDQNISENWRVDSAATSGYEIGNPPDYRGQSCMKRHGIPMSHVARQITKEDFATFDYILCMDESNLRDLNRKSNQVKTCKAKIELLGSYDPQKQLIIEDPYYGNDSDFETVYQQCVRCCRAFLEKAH

[3] = molecular target: T2, Low molecular weight phosphotyrosine protein phosphatase; assay: Competitive inhibition of His-tagged LMW-PTP isoform A (unknown origin) expressed in Escherichia coli BL21 cells using para-nitrophenyl phosphate as substrate by Lineweaver-Burk plot analysis
Method in brief: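 Recombinant enzyme Ni-NTA purified (Tris pH 7.8, 500 mM NaCl, 250 mM imidazole elution), then Sephadex G75. pNPP hydrolysis in 50 mM 3,3-dimethylglutarate, pH 7.0, 25 °C. Enzyme added last to mixes of varied pNPP and inhibitor concentrations, 5-10 min, NaOH quench. p-nitrophenol read at 405 nm (ε 18,000 M-1cm-1), no-enzyme blank subtracted. Ki fitted by enzyme-kinetics regression.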

[4] = molecular target: Low molecular weight phosphotyrosine protein phosphatase (Homo sapiens) (UniProt P24666); assay: Inhibition of LMW-PTP isoform A in human HepG2 cells assessed as increase in insulin-induced Akt phosphorylation pretreated for 2 hrs followed by insulin stimulation and measured after 30 mins by Western blot analysis; type: cell-based; settings: dose 2-16 µM
Method in brief: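 HepG2 cells in DMEM with 10% FBS at 37 °C and 5% CO2 were grown to 60-80% confluence and serum-starved overnight. They were given vehicle or compound for 2 h, then 50 nM insulin for 30 min. Lysates were run on 10% SDS-PAGE and immunoblotted for phospho-AKT and total AKT with ECL detection. Densitometric pAKT/AKT ratios were normalized to vehicle.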

Structure (SMILES) | IC50 [1] [µM] | IC50 [2] [µM] | Ki [3] [µM] | inhibition [4]
O=C(Nc1ccc(-n2ccnc2)cc1)C(c1ccccc1)S(=O)(=O)O (stereo not drawn) | > 100 | – | – | –
O=C(Nc1ccc(OCc2ccccc2)c(Cl)c1)C(c1ccccc1)S(=O)(=O)O (stereo not drawn) | > 200 | – | – | –
O=C(Nc1cc(C(F)(F)F)cc(C(F)(F)F)c1)C(c1ccccc1)S(=O)(=O)O (stereo not drawn) | > 200 | 6.39 | – | –
O=C(Nc1nc2ccc([N+](=O)[O-])cc2s1)C(c1ccccc1)S(=O)(=O)O (stereo not drawn) | > 100 | 2.1 | 1 | Dose-dependent effect
